Reference: ChEMBL document CHEMBL1649392, “Synthesis of substituted 3-amino-N-phenyl-1H-indazole-1-carboxamides endowed with antiproliferative activity” (Eur J Med Chem, 2011)

Columns and labels:
Type in all cases: functional
SN12C = experiment: Antiproliferative activity against human SN12C cells after 48 hrs by sulforhodamine B assay
How it was run: (§1)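 NCI 60-cell-line panel covering nine cancer types (leukemia, non-small cell lung, colon, CNS, melanoma, ovarian, renal, prostate, breast). Compounds were first tested at a single dose, then in a five-dose screen (series starting 0.01, 0.1 …) if they met NCI threshold criteria. Reported per line: GI50 (molar concentration inhibiting 50% net growth), TGI (total growth inhibition) and LC50 (50% net cell death).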

A549 = experiment: Antiproliferative activity against human A549 cells after 48 hrs by sulforhodamine B assay; settings: A549, 48 h; how it was run: as §1
786-0 = experiment: Antiproliferative activity against human 786-0 cells after 48 hrs by sulforhodamine B assay; settings: 786-0, 48 h; how it was run: as §1
SNB-19 = experiment: Antiproliferative activity against human SNB19 cells after 48 hrs by sulforhodamine B assay; settings: SNB-19, 48 h; how it was run: as §1
[1] = Antiproliferative activity against human […] cells after 48 hrs by sulforhodamine B assay; how it was run: as §1
OVCAR-4 = experiment: Antiproliferative activity against human OVCAR4 cells after 48 hrs by sulforhodamine B assay; settings: OVCAR-4, 48 h; how it was run: as §1
HCT-116 = experiment: Antiproliferative activity against human HCT116 cells after 48 hrs by sulforhodamine B assay; settings: HCT-116, 48 h; how it was run: as §1
HCT-15 = experiment: Antiproliferative activity against human HCT15 cells after 48 hrs by sulforhodamine B assay; settings: HCT-15, 48 h; how it was run: as §1
SK-MEL-2 = experiment: Antiproliferative activity against human SK-MEL-2 cells after 48 hrs by sulforhodamine B assay; settings: SK-MEL-2, 48 h; how it was run: as §1
SF-268 = experiment: Antiproliferative activity against human SF268 cells after 48 hrs by sulforhodamine B assay; settings: SF-268, 48 h; how it was run: as §1
OVCAR-8 = experiment: Antiproliferative activity against human OVCAR8 cells after 48 hrs by sulforhodamine B assay; settings: OVCAR-8, 48 h; how it was run: as §1
SF-539 = experiment: Antiproliferative activity against human SF539 cells after 48 hrs by sulforhodamine B assay; settings: SF-539, 48 h; how it was run: as §1
NCI-H460 = experiment: Antiproliferative activity against human NCI-H460 cells after 48 hrs by sulforhodamine B assay; settings: NCI-H460, 48 h; how it was run: as §1
HOP-62 = experiment: Antiproliferative activity against human HOP62 cells after 48 hrs by sulforhodamine B assay; settings: HOP-62, 48 h; how it was run: as §1
OVCAR-3 = experiment: Antiproliferative activity against human OVCAR3 cells after 48 hrs by sulforhodamine B assay; settings: OVCAR-3, 48 h; how it was run: as §1
CAKI-1 = experiment: Antiproliferative activity against human Caki1 cells after 48 hrs by sulforhodamine B assay; settings: CAKI-1, 48 h; how it was run: as §1
SW-620 = experiment: Antiproliferative activity against human SW620 cells after 48 hrs by sulforhodamine B assay; settings: SW-620, 48 h
How it was run: (§2)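 NCI 60-cell-line panel screen: single dose 10 µM first, then 5-dose testing (0.01, 0.1, … molar series). For each line, GI50 is the molar concentration giving 50% inhibition of net cell growth, TGI gives total inhibition of net growth, and LC50 gives 50% net cell death. Method follows the NCI DTP protocol.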

NCI-H226 = experiment: Antiproliferative activity against human NCI-H226 cells after 48 hrs by sulforhodamine B assay; settings: NCI-H226, 48 h; how it was run: as §1
OVCAR-5 = experiment: Antiproliferative activity against human OVCAR5 cells after 48 hrs by sulforhodamine B assay; settings: OVCAR-5, 48 h; how it was run: as §1
[2] = Antiproliferative activity against human Hs 578T cells after 48 hrs by sulforhodamine B assay; how it was run: as §1
NCI-H23 = experiment: Antiproliferative activity against human NCI-H23 cells after 48 hrs by sulforhodamine B assay; settings: NCI-H23, 48 h; how it was run: as §1
IGROV-1 = experiment: Antiproliferative activity against human IGROV1 cells after 48 hrs by sulforhodamine B assay; settings: IGROV-1, 48 h; how it was run: as §1
MOLT-4 = experiment: Antiproliferative activity against human MOLT4 cells after 48 hrs by sulforhodamine B assay; settings: MOLT-4, 48 h; how it was run: as §1
K562 = experiment: Antiproliferative activity against human K562 cells after 48 hrs by sulforhodamine B assay; settings: K562, 48 h; how it was run: as §1
UACC-62 = experiment: Antiproliferative activity against human UACC62 cells after 48 hrs by sulforhodamine B assay; settings: UACC-62, 48 h; how it was run: as §2
SK-OV-3 = experiment: Antiproliferative activity against human SKOV3 cells after 48 hrs by sulforhodamine B assay; settings: SK-OV-3, 48 h; how it was run: as §1
M14 = experiment: Antiproliferative activity against human M14 cells after 48 hrs by sulforhodamine B assay; settings: M14, 48 h; how it was run: as §1
EKVX = experiment: Antiproliferative activity against human EKVX cells after 48 hrs by sulforhodamine B assay; how it was run: as §1
UACC-257 = experiment: Antiproliferative activity against human UACC257 cells after 48 hrs by sulforhodamine B assay; settings: UACC-257, 48 h; how it was run: as §2
COLO 205 = experiment: Antiproliferative activity against human COLO205 cells after 48 hrs by sulforhodamine B assay; settings: COLO 205, 48 h; how it was run: as §1
PC-3 = experiment: Antiproliferative activity against human PC3 cells after 48 hrs by sulforhodamine B assay; settings: PC-3, 48 h; how it was run: as §1
[3] = read-out: LC50 (the source's name)

## Nc1nn(C(=O)Nc2ccc(Cc3ccccc3)cc2)c2ccc(Cl)cc12
SN12C
  GI50: 14.6 µM
  TGI: 42.9 µM
SN12C; [3]
  CC50: > 100 µM
A549
  GI50: 2.52 µM
  TGI: > 100 µM
A549; [3]
  CC50: > 100 µM
786-0
  GI50: 3.92 µM
  TGI: 28.2 µM
786-0; [3]
  CC50: 94.4 µM
SNB-19
  GI50: 14.6 µM
  TGI: 43.3 µM
SNB-19; [3]
  CC50: > 100 µM
[1]
  GI50: 2.58 µM
  TGI: 46.5 µM
[1]; [3]
  CC50: > 100 µM
OVCAR-4
  GI50: 5.73 µM
  TGI: 34.3 µM
OVCAR-4; [3]
  CC50: > 100 µM
HCT-116
  GI50: 0.467 µM
  LC50 (concentration causing 50% net cell death): 77.2 µM
  TGI: 25.1 µM
HCT-15
  GI50: 0.0458 µM
  LC50 (concentration causing 50% net cell death): > 100 µM
  TGI: > 100 µM
SK-MEL-2
  GI50: 33.6 µM
  TGI: > 100 µM
SK-MEL-2; [3]
  CC50: > 100 µM
SF-268
  GI50: 13 µM
  TGI: 47.7 µM
SF-268; [3]
  CC50: > 100 µM
OVCAR-8
  GI50: 14.9 µM
  TGI: > 100 µM
OVCAR-8; [3]
  CC50: > 100 µM
SF-539
  GI50: 1.51 µM
  TGI: 11.5 µM
SF-539; [3]
  CC50: 38.8 µM
NCI-H460
  GI50: 0.0645 µM
  TGI: 14.7 µM
NCI-H460; [3]
  CC50: 60.6 µM
HOP-62
  GI50: 1.21 µM
  LC50 (concentration causing 50% net cell death): 59.7 µM
  TGI: 16.4 µM
OVCAR-3
  GI50: 6.66 µM
  TGI: 20.8 µM
OVCAR-3; [3]
  CC50: 48.2 µM
CAKI-1
  GI50: 0.217 µM
  TGI: > 100 µM
CAKI-1; [3]
  CC50: > 100 µM
SW-620
  GI50: 0.0565 µM
  TGI: 76.5 µM
SW-620; [3]
  CC50: > 100 µM
NCI-H226
  GI50: 15.4 µM
  TGI: 66.7 µM
NCI-H226; [3]
  CC50: > 100 µM
OVCAR-5
  GI50: 18.8 µM
  TGI: > 100 µM
OVCAR-5; [3]
  CC50: > 100 µM
[2]
  GI50: 13.3 µM
  TGI: 41.7 µM
[2]; [3]
  CC50: > 100 µM
NCI-H23
  GI50: 5.34 µM
  TGI: 68.4 µM
NCI-H23; [3]
  CC50: > 100 µM
IGROV-1
  GI50: 13.7 µM
  TGI: > 100 µM
IGROV-1; [3]
  CC50: > 100 µM
MOLT-4
  GI50: 2.41 µM
  TGI: 55.3 µM
MOLT-4; [3]
  CC50: > 100 µM
K562
  GI50: 0.0357 µM
  LC50 (concentration causing 50% net cell death): > 100 µM
  TGI: 14.7 µM
UACC-62
  GI50: 0.0412 µM
  TGI: > 100 µM
UACC-62; [3]
  CC50: > 100 µM
SK-OV-3
  GI50: 15.8 µM
  TGI: 50.5 µM
SK-OV-3; [3]
  CC50: > 100 µM
M14
  GI50: 0.0888 µM
  TGI: 14 µM
M14; [3]
  CC50: > 100 µM
EKVX
  GI50: 3.19 µM
  TGI: 97.6 µM
EKVX; [3]
  CC50: > 100 µM
UACC-257
  GI50: 4.92 µM
  TGI: > 100 µM
UACC-257; [3]
  CC50: > 100 µM
COLO 205
  GI50: 0.588 µM
  LC50 (concentration causing 50% net cell death): > 100 µM
  TGI: 23.8 µM
PC-3
  GI50: 2.9 µM
  TGI: 44.3 µM
PC-3; [3]
  CC50: > 100 µM
